Compounds with a hit are over-represented: about 1.7% of the library has one in this group of screens.
Scp1 inh: blocks human Scp-1 phosphatase activity. Recombinant Scp1, phosphopeptide, malachite green phosphate absorbance. inhibition, % at 20 µM. 340,000 compounds, 0.88% hits. Q9GZU7;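 active = inhibition above about 50% at 20 µM, limit read from the data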
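Material – SCP-1 phosphatase catalytic domain, residues 76-261 · Buffer or medium – Acidic Tris acetate buffer with magnesium and detergent · Also added – Phospho 17-mer peptide substrate · Compound – single 20 µM dose, 1% DMSO · Times – 45 min room-temperature reaction, 5 min colour, 30 min stabiliser · Technique – Phosphate-binding colour reagent, absorbance read at 630 nm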
STEP block: STEP (human) phosphatase inhibition. recombinant STEP, OMFP fluorogenic substrate, fluorescence. inhibition, % at 20 µM. 360,000 compounds, 0.25% hits;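 active = inhibition at 20 µM, scaled per plate between control wells, above about 37%, limit read from the data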
Target sequence (P54829 whole entry, looked up): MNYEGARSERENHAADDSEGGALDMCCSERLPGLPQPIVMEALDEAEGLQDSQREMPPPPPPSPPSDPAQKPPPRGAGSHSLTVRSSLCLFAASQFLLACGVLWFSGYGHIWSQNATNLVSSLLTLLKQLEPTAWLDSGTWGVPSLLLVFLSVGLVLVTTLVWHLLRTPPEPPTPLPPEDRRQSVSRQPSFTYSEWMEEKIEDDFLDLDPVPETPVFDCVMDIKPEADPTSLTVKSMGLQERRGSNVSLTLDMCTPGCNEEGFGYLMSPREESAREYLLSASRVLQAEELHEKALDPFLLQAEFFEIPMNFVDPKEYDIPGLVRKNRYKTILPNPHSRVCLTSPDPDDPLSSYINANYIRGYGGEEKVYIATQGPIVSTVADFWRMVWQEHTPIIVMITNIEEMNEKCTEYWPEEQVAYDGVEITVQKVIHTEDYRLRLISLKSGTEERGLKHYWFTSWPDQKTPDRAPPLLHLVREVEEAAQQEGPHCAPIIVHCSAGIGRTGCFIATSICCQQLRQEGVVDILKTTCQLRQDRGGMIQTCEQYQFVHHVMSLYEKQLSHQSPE
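System: isolated STEP enzyme; schedule: 20 min enzyme reaction at room temperature, protected from light; medium: Bis-Tris buffer pH 6.0, 2.5 mM DTT, 0.005% Tween 20; signal: fluorescence, 480/540 nm; dosing: single compound dose of 20 µM, 1% DMSO final; also added: OMFP substrate, 25 µM final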
Pemphigus Ab inh: blocks pemphigus antibody binding to human desmoglein-3. DSG3-coupled beads, scFv-anti-DSG3-GFP binding, flow cytometry; stronger effect = lower value. 310,000 compounds, 0.48% hits. P32926. binding (percent of control), % at 10 µM;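 active = binding more than 3 SD below its plate's average and above zero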
SUMO1-SIM PPI: modulators of human SUMO1-mediated protein-protein interactions. AID 602429. inhibition, % at 20 µM. P63165. SUMO1 binding to a labelled peptide, TR-FRET, 1 h. 360,000 compounds, 0.33% hits; in the data active = inhibition above about 37%
Target sequence (P63165 whole entry, looked up): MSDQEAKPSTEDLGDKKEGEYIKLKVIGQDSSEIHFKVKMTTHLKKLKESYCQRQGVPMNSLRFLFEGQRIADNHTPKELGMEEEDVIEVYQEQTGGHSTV
LMPTP block: LMPTP (human) inhibition; inhibition, % at 20 µM; 360,000 compounds, 0.22% hits; recombinant LMPTP-A, OMFP fluorogenic substrate, fluorescence intensity; P24666;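 active = compounds that cut the enzyme signal by at least half of the control window in the single-dose screen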
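Test system: LMPTP-A, protein tyrosine phosphatase of low molecular weight; Input: 0.625 nM enzyme; Incubation: 50 min dark incubation at room temperature; Signal: endpoint fluorescence intensity from OMFP dephosphorylation; Read-out basis: % inhibition versus control wells.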
Scp1 confirm: confirmation of human Scp-1 phosphatase inhibitors | shares compounds with Scp1 inh | recombinant SCP-1 catalytic domain, phosphate release, malachite green absorbance | inhibition, % at 20 µM | 2,500 compounds, 61% hits
Scp-1 MG ctr: colorimetric interference in Scp-1 counter-screen; apparent inhibition (interference), % at 20 µM; 2,500 tested, under 10 active; shares compounds with Scp1 inh; Colorimetric interference counterscreen, malachite green absorbance 630 nm;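 note: compounds added after enzyme reaction finished so only phosphate colour detection is probed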
Scp1 DSF: binds human Scp-1, shifting its melting temperature. thermal shift relative to vanadate control, % at 40 µM. AID 540329. 1,500 compounds, 25% hits. Recombinant SCP1, Sypro Orange thermal shift Tm. shares compounds with Scp1 inh;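 active = substances whose mean melting-temperature shift, as a percentage of the reference inhibitor's shift, reaches about 5.3%, limit read from the data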
Numbers stand for hits; i = inactive; nt = not tested or not shown.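 Rule for the calls, unless noted: active = inhibition of at least 30% at 20 µM; inactive = the rest.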

SMILES	Scp1 inh	STEP block	Pemphigus Ab inh	SUMO1-SIM PPI	LMPTP block	Scp1 confirm	Scp-1 MG ctr	Scp1 DSF
COc1ccc(Cl)cc1NC(=O)c1c(-c2ccccc2)noc1C	i	i	i	i	i	nt	nt	nt
CC(=O)c1ccc(C(=O)Nc2nnc(-c3ccc(Cl)cc3)o2)cc1	54	i	i	i	i	43	i	i
CCC(C(=O)Nc1ccc(S(=O)(=O)Nc2ncccn2)cc1)c1ccccc1 (stereo not given)	i	i	i	i	i	nt	nt	nt
COc1cc(/C=C2\C(=N)N3N=C(S(C)(=O)=O)SC3=NC2=O)ccc1OCCOc1ccccc1C	51	i	i	i	i	57	i	12
O=c1[nH]c(/C=C/c2cccc3ccccc23)nc2ccccc12	i	i	i	i	i	nt	nt	nt
COc1ccc(N2CCN(C(=O)CSc3nnnn3C3CC3)CC2)cc1	i	i	i	i	i	nt	nt	nt
O=C(c1ccccc1F)N(Cc1nc2ccccc2c(=O)[nH]1)C1CCCC1	i	i	i	i	i	nt	nt	nt
Cc1ncc(CO)c(/C=N/NC(=S)Nc2ccc(Cl)c(Cl)c2)c1O	i	i	i	i	i	nt	nt	nt
COc1ccc(CCCC(=O)NC(C)c2ccccc2)cc1 (stereo not given)	i	i	i	i	i	nt	nt	nt
CN(C)c1ccc(/C=N/N2C(=O)c3ccccc3C2=O)cc1	i	i	i	i	i	nt	nt	nt
COc1ccc(CCC(=O)O)c(O)c1	53	i	i	i	i	46	i	i
O=C(Nc1cccc(Oc2ccc(C(=O)O)c(C(=O)O)c2)c1)c1ccc(-c2ccccc2)cc1	i	i	i	i	i	nt	nt	nt
CN(C)CCCn1c(SCC(=O)Nc2nccs2)nnc1-c1ccncc1	i	i	i	i	i	nt	nt	nt
CCSc1nnc(NC(=O)CSc2sc3c(O)cc(=O)[nH]c3c2C#N)s1	77	i	nt	i	62	49	i	13
CCOc1ccccc1NC(=O)Nc1cc(S(=O)(=O)N(C)C)ccc1C	72.7	i	i	i	i	i	i	nt
CCOc1ccc(C(=S)N2CCCC2)cc1	i	i	i	i	i	nt	nt	nt
Cc1ccc(OCC(=O)N/N=C\c2ccc(O)c([N+](=O)[O-])c2)c([N+](=O)[O-])c1	67	i	i	i	i	42	i	9.8
CC(=O)c1cccc(OC(=O)c2ccc3c(=O)n4c(nc3c2)CCC4)c1	68	i	i	i	i	i	i	nt
CCOC(=O)c1ccc2c(c1)n(CC)c(/C=C/N(C)c1ccccc1)[n+]2CC	94	i	i	i	i	97	i	i
Cc1cccc(C(=O)N[C@H](C(=O)OCc2cc(=O)n3c(n2)sc2ccccc23)C(C)C)c1	72	i	i	i	i	50	i	i
CCOc1ncccc1C(=O)OCC(=O)N(CC)c1ccccc1	i	i	i	i	i	nt	nt	nt
O=C(CSc1nc2ccccc2c(=O)n1-c1ccccc1)NCC1CCCO1 (stereo not given)	92	i	i	i	i	i	i	nt
Cn1nccc1C(=O)NC1CCN(Cc2ccccc2)CC1	i	i	nt	i	i	nt	nt	nt
O=C(Nc1ccc2c(c1)C(=O)c1ccccc1-2)c1ccccc1	i	i	i	i	i	nt	nt	nt
CNc1ccc(C(=O)OCC(=O)Nc2ccnn2C(C)C)cc1[N+](=O)[O-]	i	i	i	i	i	nt	nt	nt
SMILES	Scp1 inh	STEP block	Pemphigus Ab inh	SUMO1-SIM PPI	LMPTP block	Scp1 confirm	Scp-1 MG ctr	Scp1 DSF
CC(/C=C1\SC(=S)N(NC(=O)c2ccc(C)cc2)C1=O)=C\c1ccccc1	i	i	nt	i	i	nt	nt	nt
Cn1cc(Cl)c(C(=O)Nc2nc3ccccc3s2)n1	i	i	i	i	i	nt	nt	nt
COc1ccc(NC(=O)c2sc3nc(C)cc(C)c3c2N)cc1	i	i	i	i	i	nt	nt	nt
Cc1ccc(OCC(=O)N/N=C/C=C/c2ccco2)cc1	73	i	i	i	i	59	i	7.5
Cc1noc(C)c1COc1ccc(C(=O)OCC(=O)N2CC(=O)Nc3ccccc32)cc1	i	i	i	i	i	nt	nt	nt
COc1ccc(NC(=S)N2CCN(S(=O)(=O)c3ccc(OC)cc3)CC2)cc1	i	i	i	i	i	nt	nt	nt
C[N+]1(CC(=O)OCCCc2ccccc2)CCCC1	61.9	i	i	i	i	82.4	i	i
CC(=O)c1ccc(NC(=O)CCS(=O)(=O)c2ccc3c(c2)n(C)c(=O)c(=O)n3C)cc1	71	i	i	i	i	31	i	i
CC1CCN(C(=O)COC(=O)c2nn(C)c(=O)c3ccccc23)CC1	i	i	i	i	i	nt	nt	nt
O=C(O)c1ccc(-n2c(=O)c3ccccc3c3ccccc3c2=O)cc1	i	i	i	i	i	nt	nt	nt
CC1(C)CC(CCC(=O)NC(=S)Nc2ccccc2Cl)C(=O)O1 (stereo not given)	i	i	i	i	i	i	i	nt
O=C(O)c1cccc(-n2cccc2/C=C2\SC(=O)N(Cc3ccccc3F)C2=O)c1	93	i	i	i	i	81	i	i
CCCCN(CCCC)c1nn[nH]n1	i	i	i	i	i	nt	nt	nt
Cc1cccc(NC(=O)CN2C(=O)N/C(=C\c3ccccc3OCc3ccc(C(=O)O)cc3)C2=O)c1	85	i	i	i	i	74	i	i
Oc1ccc(/C=N/n2c(-c3ccccc3)n[nH]c2=S)cc1Br	i	i	i	i	i	nt	nt	nt
O=[N+]([O-])c1ccc(Cl)c(-c2ccc(/C=N/n3cnnc3)o2)c1	62	i	i	i	i	52	i	i
CS(=O)(=O)N1CCC(Oc2ccccc2C(=O)NC2CCOC2)CC1 (stereo not given)	i	i	i	i	i	nt	nt	nt
COc1ccc(C(=O)OCC[N+]2(C)CCOCC2)cc1	57	i	i	i	i	i	i	nt
C[C@H]1CN([C@@H](C)CO)C(=O)c2cccc(NC(=O)c3ccncc3)c2O[C@H]1CN(C)C(=O)Nc1ccccc1	95	i	i	i	i	72	i	i
Cc1c(C(=O)OCC[N+]2(C)CCCCC2)oc2ccccc12	89	i	i	i	i	i	i	nt
COc1ccc(CCNC(=O)CSc2nnnn2-c2ccccc2OC)cc1OC	i	i	i	i	i	nt	nt	nt
CCOc1ccc(NC(=O)C2CCCN2C(=O)Oc2ccccc2)cc1 (stereo not given)	54	i	i	i	i	i	i	nt
Cc1ccc(C)c(C(=O)Nc2ccncc2)c1	78	i	i	i	i	i	i	nt
Cc1cc(C=O)c(C)n1-c1cccc(C(=O)O)c1	52.9	i	i	i	i	52.2	i	i
COc1cccc(C2Nc3c(F)cc(Br)cc3C3C=CCC32)c1OC (stereo not given)	i	i	i	i	i	nt	nt	nt
CCCN(CC(=O)Nc1ccc(F)c(F)c1F)C(=O)c1ccc(=O)n(Cc2ccccc2)n1	i	i	i	i	i	nt	nt	nt

Screening data (PubChem)
